Data published in paper PMC4235313 (Chemistry (Weinheim an Der Bergstrasse, Germany), 2013).

Target: T1, S. aureus PBP2 (Staphylococcus aureus, UniProt Q9R744)
T1 sequence (Q9R744 1-727): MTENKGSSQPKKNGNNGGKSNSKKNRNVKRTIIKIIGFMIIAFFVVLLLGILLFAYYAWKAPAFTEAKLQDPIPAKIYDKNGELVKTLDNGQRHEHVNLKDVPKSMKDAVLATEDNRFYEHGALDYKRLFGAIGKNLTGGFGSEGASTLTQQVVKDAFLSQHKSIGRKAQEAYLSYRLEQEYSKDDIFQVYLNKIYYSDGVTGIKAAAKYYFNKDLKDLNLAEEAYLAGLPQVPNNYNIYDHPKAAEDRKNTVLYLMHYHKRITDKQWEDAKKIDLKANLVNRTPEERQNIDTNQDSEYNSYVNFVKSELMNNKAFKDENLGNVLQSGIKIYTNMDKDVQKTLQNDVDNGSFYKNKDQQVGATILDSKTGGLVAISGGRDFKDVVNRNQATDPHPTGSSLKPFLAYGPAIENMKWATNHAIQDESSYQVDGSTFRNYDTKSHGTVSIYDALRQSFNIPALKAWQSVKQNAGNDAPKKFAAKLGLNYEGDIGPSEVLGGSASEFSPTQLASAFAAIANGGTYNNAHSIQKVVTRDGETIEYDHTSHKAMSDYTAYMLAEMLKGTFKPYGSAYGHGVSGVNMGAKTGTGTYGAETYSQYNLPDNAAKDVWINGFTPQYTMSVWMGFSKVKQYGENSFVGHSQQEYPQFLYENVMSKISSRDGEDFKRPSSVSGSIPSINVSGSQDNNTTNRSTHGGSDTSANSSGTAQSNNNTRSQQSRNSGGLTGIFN
Type: biochemical, Staphylococcus aureus RN4220
Settings: for suppression of the peptidoglycan polymerization (in words): susceptible (normal lipid II analogue) and resistant (depsi-lipid II analogue) models of the PBP2 reaction, Figure 6
Procedure, shortened: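 N-terminal His6 S. aureus PBP2 (gene from RN4220 genomic DNA), expressed in E. coli BL21(DE3)pLysS, Ni-NTA and gel-filtration purified; 30 μg/mL in 50 mM HEPES pH 7.0, 18 mM MnCl2, 10% DMSO. Test compound series started with 4 μM [14C]-C35-lipid II or [14C]-C35-depsi-lipid II analogue, 30 °C, 4 min; SDS stop; cellulose TLC; phosphorimaging of polymerised product.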

Row | Compound | IC50 [µM] | suppression of the peptidoglycan polymerization (in words)
1 | CN[C@H](CC(C)C)C(=O)N[C@H]1C(=O)N[C@@H](CC(N)=O)C(=O)N[C@H]2C(=O)N[C@H]3C(=O)N[C@H](C(=O)N[C@H](C(=O)O)c4cc(O)cc(O)c4-c4cc3ccc4O)[C@H](O)c3ccc(c(Cl)c3)Oc3cc2cc(c3O[C@@H]2O[C@H](CO)[C@@H](O)[C@H](O)[C@H]2O[C@H]2C[C@](C)(N)[C@H](O)[C@H](C)O2)Oc2ccc(cc2Cl)[C@H]1O [vancomycin] | 1.52 | suppressed the peptidoglycan polymerization only when normal lipid II analogue was used
2 | moenomycin |  | suppressed the peptidoglycan polymerization regardless of the use of normal or depsi-lipid II analogues
